The values that follow come from PMC11157418 (Clinical and Translational Science, 2024).

Data set [1] deals with human induced pluripotent stem (iPS) cell-derived hepatocytes. In words: MTT cytotoxicity assay. It counts as cell-based. Conditions: ALY688 0.5 to 2000 nM, globular adiponectin 1 μg/mL; 4 and 24 h; Figure S1A. The gist of the method:
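iPS cell-derived human hepatocytes were exposed to test compound at 0.5, 1, 100, 500, 1000, 1500 and 2000 nM, to globular adiponectin 1 μg/mL, or to H₂O₂ 500 μM for 4 and 24 h. Viability was quantified by MTT formazan per manufacturer. Experiments were repeated at least three times; mean ± SEM.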

For data set [2] the test system is unchanged. In words: LDH release cytotoxicity assay. The format is cell-based. Conditions: ALY688 0.5 to 2000 nM, globular adiponectin 1 μg/mL; 4 and 24 h; Figure S1B. The essentials: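 iPS cell-derived human hepatocytes were exposed to test compound at 0.5, 1, 100, 500, 1000, 1500 and 2000 nM, to globular adiponectin 1 μg/mL, or to H₂O₂ 500 μM for 4 and 24 h. Cytotoxicity was quantified as LDH release by kit per manufacturer. Experiments were repeated at least three times; mean ± SEM.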
(In general: Release of lactate dehydrogenase indicates damage to the cell membrane.)

Another data set deals with STAM mice. In words: STAM. The format is in vivo, C57BL/6N mice. The gist of the method: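 Male C57BL/6N mice received 200 μg streptozotocin s.c. at 2 days after birth and were fed HFD (57 kcal% fat) from week 4 to week 9. From week 6 to week 9, mice received saline vehicle or test compound at 0.5 or 5 mg/kg/day, by daily s.c. injection or s.c. osmotic pump (0.25 μL/h); n=6/group. Read-outs were body weight during treatment, and terminal plasma ALT/AST (dry-chemistry analyser) and liver weight. Unpaired two-sided t-test.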

Data set [3] can be described thus: Pharmacokinetic study after single s.c. injection. The format is in vivo, Sprague-Dawley rats. The note with it: male, Sprague-Dawley, rat, plasma, sc, 10 mg/kg. The gist of the method: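 Male adult Sprague–Dawley rats (two per cage, 22–24°C, 12-h light cycle) received a single s.c. dose of 10 mg/kg. Plasma peptide was measured by LC–MS/MS. PK parameters were computed with values below LLOQ set to zero.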

Data set [4] deals with mice with TAA-induced liver injury / CCl4-induced liver fibrosis. Conditions: cited from earlier work.
For data set [5] the following is noted: cited from earlier work.
The subject of another data set is liver of CDAHFD-fed mice. In words: Hepatic gene expression in CDAHF mouse model. It counts as in vivo, C57BL/6N mice. Conditions: RT-qPCR, 30 mg/kg oral. In general terms: Real-time PCR tracks product formation cycle by cycle.
Data set [6] deals with CDAHFD-fed mice. The data set can be described thus: CDAHF diet-induced mouse model of MASH. Conditions: 30 mg/kg/day oral dosing; Figure 2c-g. It counts as in vivo, C57BL/6N mice. The essentials: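 Male C57BL/6N mice, 8 weeks old, fed a choline-deficient, low-methionine high-fat diet (60 kcal% fat) for 12 weeks. From week 3, obeticholic acid 30 mg/kg was given daily by oral gavage in 0.5% CMC/0.01% Tween-80 for 9 weeks. Vehicle-treated chow-fed mice served as negative controls (n=10/group). End-of-treatment read-outs were serum ALT/AST by commercial kits, liver weight, hepatic TG and H&E NAS scoring.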

Data set [7] deals with CDAHFD-fed mice. In words: Hepatic fibrosis in CDAHF mouse model. It counts as in vivo, C57BL/6N mice. Conditions: 30 mg/kg daily oral; Figure 3a-c.
[8] abbreviates: continuous infusion, high dose 5 mg/kg/day, vs control mice.

Where a SMILES comes first, the peptide text is derived from it. [ ]: non-standard residue; d: D form. Nva = CCC[C@H](N)C(=O)O

The half-life is how long it takes for the measured level to halve. The low end stands for fast loss, the high end for slow loss. For the compound `CCC[C@H](NC(=O)[C@@H]1CCCN1C(=O)[C@@H](NC(=O)[C@H](N)CC(N)=O)[C@@H](C)CC)C(=O)N[C@@H](CC(C)C)C(=O)N[C@@H](Cc1ccc(O)cc1)C(=O)N[C@H](CO)C(=O)N[C@@H](Cc1ccccc1)C(=O)N[C@@H](C)C(=O)N[C@H](CO)C(N)=O` [ALY688] (H-[dN]IP[Nva]LY[dS]FA[dS]-NH2; N-terminus and C-terminus assumed), the “Cytotoxicity, MTT assay” value in data set [1] was “No toxicity”. In addition, the “Cytotoxicity, LDH release assay” value in data set [2] is on record as “No toxicity”. The “Body weight during the treatment period” value in the data set with STAM mice (0.5 or 5 mg/kg/day, daily s.c. or osmotic pump, Figure 1b) is “did not induce change in body weight”. Moreover, in the data set on STAM mice (setting [8]), the “Serum ALT level” value is recorded as “slightly lower levels of ALT without statistical significance” and the “Serum AST level” value was “significantly reduced”. Also, in the data set on STAM mice (daily s.c. injection, 0.5 or 5 mg/kg/day, vs vehicle), the “Serum ALT and AST levels” value is “did not affect”. This compound showed a half-life in data set [3] of 27 min. Further, the “Effect against TAA-induced liver injury and CCl4-induced liver fibrosis” value in data set [4] was “liver protective effects”. In addition, in data set [5], the “Stability in mouse plasma” value was “good stability”.

For `CC[C@H]1[C@@H](O)[C@@H]2[C@H](CC[C@]3(C)[C@@H]([C@H](C)CCC(=O)O)CC[C@@H]23)[C@@]2(C)CC[C@@H](O)C[C@@H]12` [OCA, obeticholic acid], the “Hepatic expression of fatty acid oxidation genes (Acot1, Acox1, Cyp4a12)” value with liver of CDAHFD-fed mice (Figure 4e) is “restored”. The “Hepatic expression of fibrosis-related genes (Tgfβ, Col1a1, Timp1)” value in the data set on liver of CDAHFD-fed mice (Figure 4f) is given as “appeared to reduce the expression of most of these fibrotic genes, although without statistical significance”. Moreover, the “Expression of MASH-induced inflammatory genes” value in the data set on liver of CDAHFD-fed mice (Figure 4g) is listed as “failed to reverse”. In addition, the “Effect on alleviating MASH” value in the data set with CDAHFD-fed mice [6] is “did not show beneficial effects”. Moreover, the “Hepatic fibrosis by histological examination” value with CDAHFD-fed mice [7] was “protective effects against hepatic fibrosis”.
